In data set [1] the target is Serine/threonine-protein kinase Nek6 (Homo sapiens) (UniProt Q9HC98). Briefly: Binding affinity to wild-type human full length NEK6 (M8 to T313 residues) expressed in bacterial expression system assessed as residual binding level at 1 uM by Kinomescan method relative to control. In a few lines: (§1)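 Single-point kinome-wide KINOMEscan binding panel, test compound at 1 μM, run by the provider's standard protocol.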

Data set [2] relates to Fibroblast growth factor receptor 3 (Homo sapiens), P22607 [G697C]. Description: Binding affinity to human partial length FGFR3 G697C mutant (R442 to S771 residues) expressed in bacterial expression system assessed as residual binding level at 1 uM by Kinomescan method relative to control. Summed up: (§2)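 Kinome-wide selectivity panel run by the KINOMEscan method, with the test compound at a single concentration of 1 μM. Wild-type and mutant kinases were profiled in the same screen.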

Data set [3] addresses RAC-beta serine/threonine-protein kinase (Homo sapiens) (UniProt P31751). Briefly: Binding affinity to wild-type human partial length AKT2 expressed in bacterial expression system assessed as residual binding level at 1 uM by Kinomescan method relative to control.
The target of the next data set is Insulin receptor (Homo sapiens, UniProt P06213). Briefly: Inhibition of recombinant His-tagged human InsR (1011 to 1382 residues) expressed in baculovirus expression system by Z-LYTE assay.
Data set [4] has as its target ALK tyrosine kinase receptor (Homo sapiens, UniProt Q9UM73). Briefly: Binding affinity to wild-type human partial length ALK (I1088 to E1409 residues) expressed in mammalian expression system assessed as residual binding level at 1 uM by Kinomescan method relative to control.
The target of data set [5] is Peripheral plasma membrane protein CASK (Homo sapiens) (UniProt O14936). Briefly: Binding affinity to wild-type human partial length CASK (M1 to H315 residues) expressed in mammalian expression system assessed as residual binding level at 1 uM by Kinomescan method relative to control.
The target in data set [6] is Ribosomal protein S6 kinase alpha-5 (Homo sapiens) (UniProt O75582). Briefly: Binding affinity to wild-type human partial length C-terminal RPS6KA5 kinase domain 2 (V390 to T718 residues) expressed in bacterial expression system assessed as residual binding level at 1 uM by Kinomescan method relative to control.
The target of data set [7] is Receptor tyrosine-protein kinase erbB-4 (Homo sapiens, UniProt Q15303). Briefly: Binding affinity to wild-type human partial length ERBB4 (L690 to K994 residues) expressed in bacterial expression system assessed as residual binding level at 1 uM by Kinomescan method relative to control.
Data set [8] relates to eIF-2-alpha kinase GCN2 (Homo sapiens), Q9P2K8 [S808G]. Description: Binding affinity to wild-type human partial length GCN2 kinase domain 2 (R585 to T1018 residues) S808G mutant expressed in bacterial expression system assessed as residual binding level at 1 uM by Kinomescan method relative to control.
Data set [9] relates to Tyrosine-protein kinase ABL1 (Homo sapiens), P00519 [Q252H]. Briefly: Binding affinity to human phosphorylated ABL1 Q252H mutant expressed in mammalian expression system assessed as residual binding level at 1 uM by Kinomescan method relative to control. Summed up:
as §2

Data set [10] addresses MAP kinase-interacting serine/threonine-protein kinase 2 (Homo sapiens) (UniProt Q9HBH9). Briefly: Binding affinity to wild-type human partial length MKNK2 (G63 to S388 residues) expressed in mammalian expression system assessed as residual binding level at 1 uM by Kinomescan method relative to control.
In data set [11] the target is AP2-associated protein kinase 1 (Homo sapiens) (UniProt Q2M2I8). Briefly: Binding affinity to human wild-type AAK1 (G25 to L333 residues) expressed in bacterial expression system assessed as residual binding level at 1 uM by Kinomescan method relative to control.
Data set [12] has as its target Misshapen-like kinase 1 (Homo sapiens) (UniProt Q8N4C8). Description: Binding affinity to wild-type human partial length MINK (M1 to K312 residues) expressed in mammalian expression system assessed as residual binding level at 1 uM by Kinomescan method relative to control.
Data set [13] deals with Epidermal growth factor receptor (Homo sapiens), P00533 [L861Q]. Briefly: Binding affinity to human partial length EGFR L861Q mutant (R669 to V1011 residues) expressed in bacterial expression system assessed as residual binding level at 1 uM by Kinomescan method relative to control. Summed up: as §2
The target of data set [14] is Mitogen-activated protein kinase kinase kinase kinase 5 (Homo sapiens) (UniProt Q9Y4K4). Description: Binding affinity to wild-type human partial length MAP4K5 (M1 to P297 residues) expressed in bacterial expression system assessed as residual binding level at 1 uM by Kinomescan method relative to control.
Data set [15] concerns the target Cyclin-dependent kinase 9 (Homo sapiens) (UniProt P50750). Description: Binding affinity to wild-type human full length CDK9 (M1 to F372 residues) expressed in bacterial expression system assessed as residual binding level at 1 uM by Kinomescan method relative to control.
Data set [16] has as its target Interleukin-1 receptor-associated kinase 3 (Homo sapiens) (UniProt Q9Y616). Briefly: Binding affinity to wild-type human partial length IRAK3 (V147 to E596 residues) expressed in bacterial expression system assessed as residual binding level at 1 uM by Kinomescan method relative to control.
Data set [17] has as its target Tyrosine-protein kinase Yes (Homo sapiens) (UniProt P07947). Description: Binding affinity to wild-type human partial length YES (T257 to L543 residues) expressed in bacterial expression system assessed as residual binding level at 1 uM by Kinomescan method relative to control.
In data set [18] the target is Mitogen-activated protein kinase 8 (Homo sapiens) (UniProt P45983). Briefly: Binding affinity to wild-type human full length JNK1 (M1 to Q384 residues) expressed in mammalian expression system assessed as residual binding level at 1 uM by Kinomescan method relative to control. Summed up:
as §1

The target of data set [19] is Rhodopsin kinase GRK1 (Homo sapiens) (UniProt Q15835). Briefly: Binding affinity to wild-type human full length GRK1 (M1 to S563 residues) expressed in mammalian expression system assessed as residual binding level at 1 uM by Kinomescan method relative to control. In a few lines: as §1
Data set [20] concerns Tyrosine-protein kinase ABL1 (Homo sapiens), P00519 [F317L]. Description: Binding affinity to human phosphorylated ABL1 F317L mutant (S229 to K512 residues) expressed in mammalian expression system assessed as residual binding level at 1 uM by Kinomescan method relative to control. Summed up:
as §2

A short description of data set [21]: Metabolic stability in dog liver microsomes assessed as parent compound remaining at 1 uM after 30 mins in presence of NADPH by LC/MS/MS analysis. The format is ADME, Canis lupus familiaris, Microsome. Particulars: read-out: Stability. In a few lines: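 Compound at 1 μM final with 0.5 mg/mL microsomal protein in 100 mM phosphate buffer pH 7.4 at 37 °C, started by adding an NADPH-regenerating system. Reactions were quenched with cold acetonitrile at 0 and 30 min and spun down. Supernatant was analysed by LC-MS/MS. The 0-min sample, quenched before NADPH addition, was set as 100%, and percent parent remaining came from peak areas.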
(Microsomes from liver hold many membrane-bound enzymes, among them those of drug oxidation.)

The target of data set [22] is Calcium/calmodulin-dependent protein kinase kinase 1 (Homo sapiens) (UniProt Q8N5S9). Briefly: Binding affinity to wild-type human partial length CAMKK1 (R65 to E414 residues) expressed in bacterial expression system assessed as residual binding level at 1 uM by Kinomescan method relative to control.

SMILES strings stand for the structures.

Sequence of Calcium/calmodulin-dependent protein kinase kinase 1 (Homo sapiens) (Q8N5S9 whole entry, looked up, the tested form may be a part): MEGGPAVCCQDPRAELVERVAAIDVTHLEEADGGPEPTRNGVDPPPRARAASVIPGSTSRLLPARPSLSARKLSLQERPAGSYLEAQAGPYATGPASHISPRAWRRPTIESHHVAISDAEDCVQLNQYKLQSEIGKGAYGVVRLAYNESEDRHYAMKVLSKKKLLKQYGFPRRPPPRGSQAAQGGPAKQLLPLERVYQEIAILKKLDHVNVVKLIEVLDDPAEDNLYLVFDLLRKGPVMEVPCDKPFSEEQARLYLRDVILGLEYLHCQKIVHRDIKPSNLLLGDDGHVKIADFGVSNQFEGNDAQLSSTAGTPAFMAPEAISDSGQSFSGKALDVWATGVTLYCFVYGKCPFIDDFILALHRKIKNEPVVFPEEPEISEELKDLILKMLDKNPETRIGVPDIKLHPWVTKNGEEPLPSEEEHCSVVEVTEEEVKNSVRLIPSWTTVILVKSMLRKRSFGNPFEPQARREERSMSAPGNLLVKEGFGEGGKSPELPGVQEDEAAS
Sequence of Tyrosine-protein kinase Yes (Homo sapiens) (P07947 2-543 limits assumed): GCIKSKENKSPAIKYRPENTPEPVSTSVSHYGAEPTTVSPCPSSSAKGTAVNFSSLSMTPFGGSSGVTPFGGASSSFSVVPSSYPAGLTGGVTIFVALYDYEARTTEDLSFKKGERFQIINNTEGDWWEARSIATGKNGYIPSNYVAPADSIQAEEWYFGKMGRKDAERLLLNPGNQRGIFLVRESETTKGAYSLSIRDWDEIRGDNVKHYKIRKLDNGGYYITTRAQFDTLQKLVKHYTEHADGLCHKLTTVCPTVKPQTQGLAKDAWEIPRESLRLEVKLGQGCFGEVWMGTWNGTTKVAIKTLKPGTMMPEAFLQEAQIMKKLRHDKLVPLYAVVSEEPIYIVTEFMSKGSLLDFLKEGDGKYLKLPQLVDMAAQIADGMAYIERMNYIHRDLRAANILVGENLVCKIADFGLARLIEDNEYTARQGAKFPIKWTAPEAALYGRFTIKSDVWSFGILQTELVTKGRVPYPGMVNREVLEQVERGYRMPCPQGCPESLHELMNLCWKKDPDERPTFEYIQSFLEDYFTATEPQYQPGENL
Sequence of Fibroblast growth factor receptor 3 (Homo sapiens), P22607 [G697C] (P22607 whole entry G697C, the tested form may be a part): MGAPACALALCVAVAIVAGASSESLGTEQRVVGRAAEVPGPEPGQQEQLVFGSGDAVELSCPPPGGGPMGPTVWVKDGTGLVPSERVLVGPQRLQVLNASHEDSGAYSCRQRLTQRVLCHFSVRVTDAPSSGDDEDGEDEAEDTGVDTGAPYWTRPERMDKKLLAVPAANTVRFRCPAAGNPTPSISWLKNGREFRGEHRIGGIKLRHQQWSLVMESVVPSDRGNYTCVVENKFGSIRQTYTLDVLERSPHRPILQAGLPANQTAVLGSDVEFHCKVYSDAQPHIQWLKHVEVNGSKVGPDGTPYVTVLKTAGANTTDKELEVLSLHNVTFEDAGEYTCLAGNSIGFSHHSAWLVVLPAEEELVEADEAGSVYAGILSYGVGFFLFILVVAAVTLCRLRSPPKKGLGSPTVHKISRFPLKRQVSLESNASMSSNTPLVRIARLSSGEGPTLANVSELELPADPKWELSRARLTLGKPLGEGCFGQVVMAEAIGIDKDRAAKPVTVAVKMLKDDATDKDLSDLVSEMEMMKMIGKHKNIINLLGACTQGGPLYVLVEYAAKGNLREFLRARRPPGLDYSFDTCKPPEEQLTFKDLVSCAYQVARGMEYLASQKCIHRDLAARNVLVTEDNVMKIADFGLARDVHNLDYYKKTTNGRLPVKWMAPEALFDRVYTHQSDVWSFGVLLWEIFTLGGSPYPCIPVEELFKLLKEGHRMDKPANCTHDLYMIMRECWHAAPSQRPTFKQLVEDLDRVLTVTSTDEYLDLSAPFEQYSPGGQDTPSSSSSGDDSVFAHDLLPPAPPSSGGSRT
Sequence of RAC-beta serine/threonine-protein kinase (Homo sapiens) (P31751 whole entry, the tested form may be a part): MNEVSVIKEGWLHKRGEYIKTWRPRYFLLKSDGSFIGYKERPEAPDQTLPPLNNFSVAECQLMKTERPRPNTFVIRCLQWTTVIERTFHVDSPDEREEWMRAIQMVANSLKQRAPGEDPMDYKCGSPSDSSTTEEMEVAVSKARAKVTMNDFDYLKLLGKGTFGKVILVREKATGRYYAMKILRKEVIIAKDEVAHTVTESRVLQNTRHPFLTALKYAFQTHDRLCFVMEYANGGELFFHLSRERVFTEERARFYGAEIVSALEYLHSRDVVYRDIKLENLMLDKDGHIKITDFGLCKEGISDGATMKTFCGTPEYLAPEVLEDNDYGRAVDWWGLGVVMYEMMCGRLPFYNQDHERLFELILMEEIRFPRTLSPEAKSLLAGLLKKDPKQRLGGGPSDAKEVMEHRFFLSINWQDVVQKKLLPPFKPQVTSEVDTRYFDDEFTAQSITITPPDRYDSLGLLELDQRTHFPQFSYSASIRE
Sequence of eIF-2-alpha kinase GCN2 (Homo sapiens), Q9P2K8 [S808G] (Q9P2K8 whole entry S808G, the tested form may be a part): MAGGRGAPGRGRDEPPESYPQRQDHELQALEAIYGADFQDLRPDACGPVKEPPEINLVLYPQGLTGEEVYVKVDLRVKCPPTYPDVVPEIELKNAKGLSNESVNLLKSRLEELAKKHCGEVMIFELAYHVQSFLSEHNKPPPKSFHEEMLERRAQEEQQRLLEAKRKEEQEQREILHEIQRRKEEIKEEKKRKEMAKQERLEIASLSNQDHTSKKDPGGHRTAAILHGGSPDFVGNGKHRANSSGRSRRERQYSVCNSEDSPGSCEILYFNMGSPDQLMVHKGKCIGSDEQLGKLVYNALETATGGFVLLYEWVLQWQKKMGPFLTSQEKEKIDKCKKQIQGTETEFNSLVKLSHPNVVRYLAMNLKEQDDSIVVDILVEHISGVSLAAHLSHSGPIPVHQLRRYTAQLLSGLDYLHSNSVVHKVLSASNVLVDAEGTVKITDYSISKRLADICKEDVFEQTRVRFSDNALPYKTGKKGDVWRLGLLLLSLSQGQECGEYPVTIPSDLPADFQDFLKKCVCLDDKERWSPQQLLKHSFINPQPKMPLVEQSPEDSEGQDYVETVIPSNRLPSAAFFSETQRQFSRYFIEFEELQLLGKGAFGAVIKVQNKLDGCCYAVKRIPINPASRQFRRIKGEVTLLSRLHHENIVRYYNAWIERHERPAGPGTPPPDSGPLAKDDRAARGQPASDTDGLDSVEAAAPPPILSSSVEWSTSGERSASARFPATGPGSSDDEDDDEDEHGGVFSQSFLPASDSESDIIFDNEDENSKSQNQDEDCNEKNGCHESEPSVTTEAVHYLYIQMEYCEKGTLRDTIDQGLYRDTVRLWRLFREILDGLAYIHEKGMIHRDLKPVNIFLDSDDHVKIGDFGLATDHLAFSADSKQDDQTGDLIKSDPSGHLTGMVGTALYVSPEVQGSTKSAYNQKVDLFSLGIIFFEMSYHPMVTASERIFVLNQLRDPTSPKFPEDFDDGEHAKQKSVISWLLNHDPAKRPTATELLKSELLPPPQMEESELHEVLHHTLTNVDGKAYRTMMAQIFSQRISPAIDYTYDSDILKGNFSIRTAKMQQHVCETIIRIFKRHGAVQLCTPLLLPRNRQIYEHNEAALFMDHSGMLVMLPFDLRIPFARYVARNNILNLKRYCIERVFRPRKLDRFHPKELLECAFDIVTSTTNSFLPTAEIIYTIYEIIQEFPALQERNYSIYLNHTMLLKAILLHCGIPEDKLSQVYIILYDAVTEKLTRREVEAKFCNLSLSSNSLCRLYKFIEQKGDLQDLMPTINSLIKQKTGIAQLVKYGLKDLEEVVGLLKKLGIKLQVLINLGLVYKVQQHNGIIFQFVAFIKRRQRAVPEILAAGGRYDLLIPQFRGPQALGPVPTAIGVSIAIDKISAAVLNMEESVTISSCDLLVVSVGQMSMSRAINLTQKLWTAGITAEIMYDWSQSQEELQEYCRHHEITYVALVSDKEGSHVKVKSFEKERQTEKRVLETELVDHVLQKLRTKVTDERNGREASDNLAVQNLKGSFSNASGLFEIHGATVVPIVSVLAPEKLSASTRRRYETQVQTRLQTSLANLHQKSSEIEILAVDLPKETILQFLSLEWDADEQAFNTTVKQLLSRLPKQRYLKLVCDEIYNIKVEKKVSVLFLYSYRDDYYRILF
Sequence of Serine/threonine-protein kinase Nek6 (Homo sapiens) (Q9HC98 whole entry, the tested form may be a part): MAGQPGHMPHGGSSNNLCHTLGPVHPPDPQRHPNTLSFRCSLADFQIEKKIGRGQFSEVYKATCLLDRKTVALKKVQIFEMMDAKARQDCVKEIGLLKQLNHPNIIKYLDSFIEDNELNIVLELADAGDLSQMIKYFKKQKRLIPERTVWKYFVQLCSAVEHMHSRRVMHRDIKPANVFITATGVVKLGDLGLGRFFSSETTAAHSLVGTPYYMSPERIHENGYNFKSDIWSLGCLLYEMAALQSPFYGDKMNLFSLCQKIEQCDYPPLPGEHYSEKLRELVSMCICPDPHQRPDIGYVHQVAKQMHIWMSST
Sequence of Mitogen-activated protein kinase 8 (Homo sapiens) (P45983 whole entry, the tested form may be a part): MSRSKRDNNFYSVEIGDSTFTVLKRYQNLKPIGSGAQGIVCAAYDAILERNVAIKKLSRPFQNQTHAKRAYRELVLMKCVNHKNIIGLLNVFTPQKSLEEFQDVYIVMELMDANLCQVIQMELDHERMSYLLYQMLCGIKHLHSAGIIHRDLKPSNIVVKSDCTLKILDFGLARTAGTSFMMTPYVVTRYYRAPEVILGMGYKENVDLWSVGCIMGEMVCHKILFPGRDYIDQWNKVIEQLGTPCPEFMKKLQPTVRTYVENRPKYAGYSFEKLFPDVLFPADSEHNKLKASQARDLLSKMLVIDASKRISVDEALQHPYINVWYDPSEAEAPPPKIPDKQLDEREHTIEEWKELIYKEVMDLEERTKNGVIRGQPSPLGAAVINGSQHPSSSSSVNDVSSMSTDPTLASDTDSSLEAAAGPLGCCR

Take `C=CC(=O)Nc1cc(Nc2ncc(Cl)c(Nc3ccccc3S(=O)(=O)C(C)C)n2)c(OC)cc1N(C)CCN(C)C`: the Activity was 80% in data set [1]; 15% in data set [2]; 94% in [3]; 0% in [4]; 95% in [5]; 64% in data set [6]. Further, the Activity in data set [7] came out at 0%; in data set [8], 91%; in data set [9], 2.8%; in data set [10] it was 26%; in [11], 72%; in [12], 34%. The Activity in [13] was 2%; in data set [14], 66%; in [15] it was 80%; in data set [16] it was 37%; in data set [17], 17%; in data set [18], 59%. Moreover, the Activity in [19] amounted to 28%; in data set [20], 2.9%; in data set [22], 2.8%. In addition, at Insulin receptor, the IC50 – broadly, the midpoint of a concentration-inhibition curve – came out at 8 nM. For the same molecule, the remaining at 0.5 h, 1 µM in data set [21] was 17%.

For the origin of these results see ChEMBL document CHEMBL4382192, “Discovery of a potent dual ALK and EGFR T790M inhibitor” (Eur J Med Chem, 2017).
